A selection follows.
Apaf-1 act – activators of human Apaf-1 apoptosome; O14727; Apaf-1 apoptosome caspase-3 activation, DEVD-Rh110 fluorescence; hits give low values; 330,000 compounds, 0.31% hits; activity change, negative = activation, % at 20 µM;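 active means activity change at or below -40% at 20 µM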
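Material: reconstituted apoptosome of Apaf-1, cytochrome c, caspase-9, procaspase-3; times: 30 min preincubation, 50 min reaction, room temperature; measured by: fluorescence, 540 nm emission, 480 nm excitation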
Rh110 interf act – counter-screen for Apaf-1 activators: fluorescence interference | shares compounds with Apaf-1 act | Rh110 fluorescence interference, quenched caspase reaction, Ex480/Em540 | fluorescence interference (activity change), % at 20 µM, hits read low | 980 tested, under 10 active | AID 504616;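 active means mean activity change at or below -40% when tested at 20 µM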
Apaf-1 act conf2 – confirmation of human Apaf-1 activators; shares compounds with Apaf-1 act; activity change, negative = activation, % at 20 µM; reconstituted apoptosome caspase-3 activity, DEVD-Rh110 fluorescence; hits give low values; 980 compounds, 5% hits;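 active means mean activity change at or below -40%, meaning activation of 40% or more, at 20 µM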
Numbers without * were called inactive; nt = not tested or not shown.

SMILES | Apaf-1 act | Rh110 interf act | Apaf-1 act conf2
CC(C)C(C(=O)O)N1C(=O)/C(=C/C=C/c2ccco2)SC1=S (centres undefined) | 46 | nt | nt
COc1ccc(OC)c2c1cc(C(=O)N[C@H](C(=O)N1CCC[C@H]1C(=O)O)C(C)C)n2C | 52 | nt | nt
O=C(NCc1cccnc1)c1cc(Sc2cccc(Cl)c2)nc2ccccc12 | -47* | 12 | 19
COc1ccc(OCc2cc(C(=O)N3CCC(OC)CC3)no2)c2ccccc12 | 49 | nt | nt
CC(Cc1cccc(C(F)(F)F)c1)NCCOC(=O)c1ccccc1 (centres undefined) | 23 | nt | nt
CC(=O)N=Cc1c(C)c(C#N)c(=O)n(C)c1O | 44 | nt | nt
O=C(NC(=S)Nc1ccc(CN2CCCCC2)cc1)c1cccc(OCc2ccccc2)c1 | 43 | nt | nt
CCOc1ccc(-n2c(SCc3ccc([N+](=O)[O-])cc3)nnc2-c2ccc(OC)cc2)cc1 | -304* | -4 | 18
C#CCOCCOCCOCCNc1nc(N2CCN(C(=O)Cn3cc(CCCCN)nn3)CC2)nc(N2CCN(C(=O)[C@H](CCCCN)n3cc(CCCC)nn3)CC2)n1 | 41 | nt | nt
Cn1c(SCC(=O)n2c3c(c4ccccc42)CCCC3)nnc1-c1ccccc1 | 43 | nt | nt
Nc1ccnc(C(F)(F)F)c1C(=O)c1ccccc1 | -43* | 7 | 0
NC(=NCCc1c[nH]c2ccccc12)NS(=O)(=O)c1ccc(F)cc1 | -46* | 3 | 2
COc1cc(C2Nc3cccc4cccc(c34)N2)cc(OC)c1OC(C)=O | 41 | nt | nt
Cc1cn([C@H]2C[C@H](N=[N+]=[N-])[C@@H](CO)O2)c(=O)[nH]c1=O | -43* | 6 | -3
COc1cc2c(cc1OC)CN(Cc1cc(=O)oc3cc(C)c(Cl)cc13)CC2 | -43* | 14 | 24
CC(C)C(=O)Nc1ccc2nn(-c3ccc(F)cc3)nc2c1 | -95* | 17 | 15
COc1ccc(-c2nn(-c3ccccc3)cc2/C=C(/C#N)C(N)=O)cc1[N+](=O)[O-] | -57* | 12 | -23
COc1ccc(-n2c(C)cc(/C=N/Nc3nnc(C)n3N)c2C)cc1 | 53 | nt | nt
Oc1cccc(C=NCc2ccccc2)c1O | 82 | nt | nt
N#Cc1c(N2CCCCC2)nc(N)c2c(N)nc3c(c12)CC(c1ccccc1)O3 (centres undefined) | 42 | nt | nt
COc1ccccc1NC(=O)C1=C(C)Nc2nnnn2C1c1cccc(C)c1 (centres undefined) | -71* | 6 | 14
C#CCOCCOCCOCCNc1nc(N2CCN(C(=O)CCCCCCCCCCNC(=O)Cn3cc(CCCCCN)nn3)CC2)nc(N2CCN(C(=O)CCCCCCCCCCNC(=O)[C@H](CO)n3cc(CCCCCN)nn3)CC2)n1 | 63 | nt | nt
COc1cc(OC)c(NC2=CC(=O)C(=O)c3ccccc32)cc1Cl | 92 | nt | nt
CCn1cc(C(=O)Nc2ccc(NC(=O)c3ccco3)cc2)c(=O)c2ccc(C)nc21 | -59* | -8 | -4
CC(=O)N1CCOc2ccc(S(=O)(=O)N(C)c3ccc(C)cc3)cc21 | 40 | nt | nt
SMILES | Apaf-1 act | Rh110 interf act | Apaf-1 act conf2
N[C@@H](Cc1cc(I)c(Oc2ccc(O)c(I)c2)c(I)c1)C(=O)O | 4 | nt | nt
COC(=O)C1=C(C)N(Cc2ccccc2)C(=NCCc2c[nH]c3ccccc23)N[C@H]1c1cccc(C(F)(F)F)c1 | 78 | nt | nt
O=C1c2ccccc2C(=O)C1(O)O | 68 | nt | nt
Cc1ccc(Sc2ncccc2C(=O)NCc2cc([N+](=O)[O-])ccc2O)c(C)c1 | -48* | -6 | 12
CCCN(CC(=O)Nc1ccccc1OC)C(=O)CSc1ccc(Br)cc1C | 57 | nt | nt
COc1ccc(/C=C/C(=O)OCC(=O)N2CCCC2)c(OC)c1 | -40* | 7 | 15
Cc1cccc(-n2ncc3c2CCCC3NC(=O)CN2CCCC2=O)c1C (centres undefined) | -203* | 5 | 4
Nc1ccc2nc(-c3cccc(-c4nc5ccc(N)cc5[nH]4)n3)[nH]c2c1 | 40 | nt | nt
Cc1cccc2sc(N(CCCN(C)C)C(=O)c3ccc(S(=O)(=O)N4CCc5ccccc5C4)cc3)nc12 | 63 | nt | nt
CCOc1cc(CNc2ccc(N3CCCC3)cc2)cc(Cl)c1OC | 55 | nt | nt
Cc1ccc(/C=N/NC(=O)c2ccncc2)cc1 | -499* | -5 | 5
CC1CCN(C2=C(NS(=O)(=O)c3ccc(Cl)cc3)C(=O)c3ccccc3C2=O)CC1 | 46 | nt | nt
Cc1cccn2c(=O)c3cc(C(=O)NC4CCCCC4)c(=N)n(Cc4ccccc4)c3nc12 | 57 | nt | nt
C#CCOCCOCCOCCNc1nc(N2CCN(C(=O)CCCCCCCCCCNC(=O)[C@H](CCCCN)n3cc(CCO)nn3)CC2)nc(N2CCN(C(=O)CCCCCCCCCCNC(=O)[C@@H]([C@H](C)O)n3cc(C)nn3)CC2)n1 | 59 | nt | nt
Fc1cccc(CCN2CCNC[C@H]2Cc2cccc3ccccc23)c1 | 43 | nt | nt

Compound activity (PubChem BioAssay)
